Measurements gathered from unrelated publications.
Compare with care: the assays were run in different laboratories.
Target: Inhibitor of nuclear factor kappa-B kinase subunit alpha (CHUK, Homo sapiens, UniProt O15111)
Sequence (O15111 1-745, as in one of the studies): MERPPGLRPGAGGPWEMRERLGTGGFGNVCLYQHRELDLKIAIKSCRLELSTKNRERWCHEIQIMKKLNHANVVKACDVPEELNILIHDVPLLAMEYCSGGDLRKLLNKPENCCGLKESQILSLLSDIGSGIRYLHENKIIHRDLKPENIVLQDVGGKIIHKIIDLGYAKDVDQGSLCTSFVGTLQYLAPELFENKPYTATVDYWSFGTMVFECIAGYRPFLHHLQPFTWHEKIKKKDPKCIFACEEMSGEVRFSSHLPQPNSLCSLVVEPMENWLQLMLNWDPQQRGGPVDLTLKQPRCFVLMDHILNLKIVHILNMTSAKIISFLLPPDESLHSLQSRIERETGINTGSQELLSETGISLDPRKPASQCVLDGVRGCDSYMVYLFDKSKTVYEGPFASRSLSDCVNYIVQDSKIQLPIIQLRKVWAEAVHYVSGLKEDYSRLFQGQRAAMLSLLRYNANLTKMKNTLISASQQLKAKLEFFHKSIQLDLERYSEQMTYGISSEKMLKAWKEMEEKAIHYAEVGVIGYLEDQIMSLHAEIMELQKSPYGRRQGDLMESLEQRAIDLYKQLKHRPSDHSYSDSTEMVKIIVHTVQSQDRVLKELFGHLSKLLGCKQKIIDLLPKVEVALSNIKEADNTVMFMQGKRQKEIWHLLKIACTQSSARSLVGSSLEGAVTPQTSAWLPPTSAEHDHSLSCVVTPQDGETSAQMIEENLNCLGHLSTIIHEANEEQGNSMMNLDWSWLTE

SMILES	effect on	method	tested at	remaining binding [%]
Nc1ncc2c(n1)-c1c([nH]c3ccc(C#CC4CC4)cc13)CCCC2	binding	competition with immobilised ligand	1 µM	98
CN(C)c1nccc(-c2cnn3ncccc23)n1	binding	–	1 µM	81
Nc1c(C(=O)NCc2ccc(C(=O)NCCCC3CCCCC3)cc2)cnn1-c1ccccc1	cell-free assay	competition with immobilised ligand	0.1 µM	100
FC(F)(F)Oc1cccc(-c2cnc3ccc(-c4ccncc4)nn23)c1	cell-free assay	competition with immobilised ligand	5 µM	39
O=C(NC[C@@H]1[C@H]2CN(C(=O)OCc3cc(C(F)(F)F)cc(C(F)(F)F)c3)C[C@@H]12)c1ccc2[nH]nnc2c1	cell-free assay	competition with immobilised ligand	1 µM	100
C[C@@H]1CN(c2ccc3ncc(-c4ccc5[nH]nc(C6CC6)c5c4)n3n2)C[C@H](C)O1	binding	competition with immobilised ligand	0.5 µM	85
C[C@@H](c1ccc(-n2cnc3c(N)ncnc32)cc1)N1CCc2nn(C)c(Cc3ccccc3)c2C1=O	binding	competition with immobilised ligand	0.1 µM	80
C=CC(=O)N1CCC(C(=O)NCC(=O)N2CCN(c3nc(-c4cnc(N)nc4C(F)F)nc(N4CCOCC4)n3)CC2)CC1	binding	competition with immobilised ligand	1 µM	71
c1cnn2ncc(-c3ccnc(N4CCC45COC5)n3)c2c1	binding	–	1 µM	35
COc1ncc2cc3ccccc3nc2c1C#N	cell-free assay	competition with immobilised ligand	5 µM	98
Cc1cnc(Nc2ccc(C(=O)N3CCC(N4CCCC4)CC3)cc2)nc1-c1cc2ccccc2s1	binding	competition with immobilised ligand	1 µM	1.3
CN(c1nccc(-c2cnn3ncccc23)n1)C1CC1	binding	–	1 µM	100
Cc1nccc(COC(=O)N2C[C@@H]3[C@@H](CNC(=O)c4ccc5[nH]nnc5c4)[C@@H]3C2)n1	cell-free assay	competition with immobilised ligand	1 µM	100
O=C(NCCCN1CCOCC1)c1ccc(Nc2ncc(Cl)c(-c3ccc(Cl)s3)n2)cc1	binding	competition with immobilised ligand	1 µM	51
C[C@@]1(Cc2ccc(C#N)cc2)C(=O)N(c2cc(Cl)cc(Cl)c2)c2ncc(C(=O)NC3(c4nc(C5CCC5)no4)CC3)n21	cell-free assay	competition with immobilised ligand	1 µM	100
C[C@H]1CCN(c2nccc(-c3cnn4ncccc34)n2)C1	binding	–	1 µM	62
O=C(Nc1c[nH]nc1C(=O)NC1CCNCC1)c1cc(F)cc(F)c1	binding	competition with immobilised ligand	1 µM	100
COc1cnc(Nc2cccc(S(N)(=O)=O)c2)nc1N1CCN(c2ccccc2)CC1	binding	competition with immobilised ligand	1 µM	89
CN(C)c1nccc(-c2cnc3ncccn23)n1	binding	–	1 µM	71
COc1ccc2cc(OCC3(C(=O)O)CN(C(=O)c4ccc(F)cc4)C3)ccc2c1	cell-free assay	competition with immobilised ligand	1 µM	100
O=C(c1ccc(Nc2ncc(Cl)c(-c3ccc(Cl)s3)n2)cc1)N1CCC(N2CCCC2)CC1	binding	competition with immobilised ligand	1 µM	2.9
CCCOc1ccc([C@@H]2[C@@H](C(=O)O)[C@H](c3ccc4c(c3)OCO4)CN2CC(=O)Nc2c(CC)cccc2CC)cc1	cell-free assay	competition with immobilised ligand	1 µM	86
F[C@@H]1CCN(c2nccc(-c3cnn4ncccc34)n2)C1	binding	–	1 µM	100
C[C@@H](c1cccc(C#N)c1)n1cc(Cl)cc(C(N)=O)c1=N	cell-free assay	competition with immobilised ligand	1 µM	100
N[C@H]1CCN(c2nccc(-c3cnn4ncccc34)n2)C1	binding	–	1 µM	82
